In the library only some 4.5% were active in any assay of this set; here they are far more common.
OX1R antag-1 – blocks the human orexin 1 receptor; hit rate 1.8% among 330,000; OX1R-expressing cells, FRET antagonist read-out; inhibition, % at 6.6 µM; in the data active = inhibition mostly above about 38%, no sharp cut-off; inactive = mostly below about 40%;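 note: 0% = agonist challenge alone and 100% = reference antagonist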
Target sequence (O43613 whole entry, looked up): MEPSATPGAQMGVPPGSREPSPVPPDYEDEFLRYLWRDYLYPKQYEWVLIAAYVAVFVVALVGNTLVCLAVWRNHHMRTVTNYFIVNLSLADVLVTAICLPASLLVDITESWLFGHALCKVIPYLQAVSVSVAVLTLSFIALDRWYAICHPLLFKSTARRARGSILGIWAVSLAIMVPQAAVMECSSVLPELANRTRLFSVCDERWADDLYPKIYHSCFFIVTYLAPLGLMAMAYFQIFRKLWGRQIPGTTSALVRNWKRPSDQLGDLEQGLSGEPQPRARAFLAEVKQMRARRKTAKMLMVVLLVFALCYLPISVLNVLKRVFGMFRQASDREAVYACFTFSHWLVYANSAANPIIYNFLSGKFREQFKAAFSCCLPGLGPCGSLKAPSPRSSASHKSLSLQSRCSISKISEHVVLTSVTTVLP
CHO parental Ca – signal in parental CHO cells, OX1R antagonist counter-screen; parental CHO-K1, ATP-induced calcium, Fluo-8 fluorescence; inhibition, % at 5.6 µM; hit rate 0.63% among 330,000;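 active = inhibition above that plate's mean sample inhibition plus 3 SD, cut at about 26% in these data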;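 note: 0% = ATP-challenged DMSO wells and 100% = DMSO wells without ATP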
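Assay system: parental CHO cells; Read-out basis: percent inhibition of ATP-evoked calcium rise, normalized to controls; Benchmarks: ATP and no-ATP DMSO wells; Compound dosing: single nominal dose of 5.6 µM per compound; Signal: Fluo-8 calcium dye fluorescence; Also added: ATP as calcium-mobilizing challenge; Repeats: singlicate.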
TAAR1 agonist – human TAAR1 agonism | Q96RJ0 | CHO RD-HGA16 TAAR1, Fluo-8 calcium fluorescence; vehicle wells 0%, saturating PEA agonist 100% | activation, % at 3 µM | hit rate 0.99% among 360,000 | AID 624467;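 active = activation above the mean activation of all test compounds in the run plus 3 SD, cut at about 38% in these data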
Target sequence (Q96RJ0 whole entry, looked up): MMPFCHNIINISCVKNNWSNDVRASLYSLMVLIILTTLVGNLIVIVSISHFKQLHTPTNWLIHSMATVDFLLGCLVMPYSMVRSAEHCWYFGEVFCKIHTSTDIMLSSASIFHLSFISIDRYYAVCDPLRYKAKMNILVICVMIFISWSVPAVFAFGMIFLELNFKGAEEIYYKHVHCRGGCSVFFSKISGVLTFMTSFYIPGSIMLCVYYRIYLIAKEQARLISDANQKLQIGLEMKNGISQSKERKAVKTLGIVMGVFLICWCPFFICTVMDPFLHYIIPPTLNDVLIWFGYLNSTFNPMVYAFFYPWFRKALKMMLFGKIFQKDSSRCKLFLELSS
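Test system: RD-HGA16 (CHO) cells co-expressing Gα16 and hTAAR1 / Benchmarks: DMSO vehicle as 0%, PEA at EC100 as 100% / Repeats: no replicates (n 1) / Measure: % activation from peak over basal fluorescence ratio, DMSO-to-PEA scaled / Timing: 17-24 h plating, Fluo-8 75 min 37 °C, 30 min RT / Technique: kinetic Fluo-8 calcium fluorescence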
OX1R antag-2 – human HCRTR1 antagonism. O43613. hit rate 0.43% among 330,000. CHO/OX1R cells, Fluo-8 calcium fluorescence, orexin A. inhibition, % at 5 µM;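 active = inhibition above its plate's threshold, mean inhibition of all tested compounds on the plate plus 3 SD, cut at about 37% in these data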;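 note: 0% = orexin A challenge wells and 100% = SB-334867-A antagonist wells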
GPR7 antag – blocks human GPR7 receptor signaling | P48145 | GPR7-expressing cells, fluorescence antagonist assay | inhibition, % at 4.4 µM | hit rate 1.1% among 290,000; in the data active = inhibition above about 16%, passing the limit was not always enough;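 note: cells stimulated with the agonist NPW; 0% = agonist with vehicle and 100% = vehicle without agonist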
TAAR1 antag – human TAAR1 antagonism | hit rate 1.5% among 360,000 | CHO RD-HGA16 TAAR1, Fluo-8 calcium fluorescence, antagonist | inhibition, % at 3 µM | AID 624466 | Q96RJ0;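 active = inhibition above a per-plate cutoff, the mean inhibition of test compounds on that plate plus 3 SD, cut at about 49% in these data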;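 note: 0% = DMSO plus EC80 beta-PEA response and 100% = DMSO alone without agonist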
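Test system – hTAAR1-expressing CHO RD-HGA16 cells, Gα16-coupled · Also added – β-PEA at EC80 concentration, post-compound challenge · Compound – 3 µM, single point · Incubation – dye loading 75 min at 37 °C, then 30 min room temperature · Measured by – Fluo-8 intracellular calcium dye fluorescence, real-time kinetic reads · Benchmarks – vehicle and agonist controls · Replicates – singlicate, one well per test compound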
TAAR1 ag conf – confirmation of human TAAR1 agonists; CHO RD-HGA16 TAAR1, Fluo-8 calcium fluorescence; scaled: DMSO 0%, maximal phenethylamine 100%; AID 651783; activation, % at 3 µM; hit rate 82% among 2,400; shares compounds with TAAR1 agonist;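 active = activation above a cutoff set at the run's mean compound activation plus 3 SD, cut at about 39% in these data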
Ga16 nonsel ag – nonselective agonist in parental cells, TAAR1 agonist counter-screen; shares compounds with TAAR1 agonist; CHO-Ga16 parental, Fluo-8 calcium fluorescence; normalized to maximal ATP response, DMSO zero; activation, % at 3 µM; hit rate 50% among 2,400; AID 651787;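 active = activation above the run cutoff, the mean activation over all tested wells plus 3 SD, cut at about 12% in these data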;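 note: 0% = DMSO wells and 100% = maximal ATP response on the peak over basal ratio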
TAAR1 desens – counter-screen for human TAAR1 agonists: agonists that desensitize TAAR1 | shares compounds with TAAR1 agonist | CHO RD-HGA16 hTAAR1, Fluo-8 calcium, beta-PEA response inhibition | inhibition, % at 3 µM | hit rate 46% among 2,400;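 active = inhibition above the run cutoff, the mean inhibition of all test compounds plus 3 SD, cut at about 49% in these data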;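 note: beta-PEA stimulus applied at its EC80; loss of beta-PEA calcium signal after compound pretreatment read as receptor desensitization; 0% = DMSO with beta-PEA at EC80 and 100% = DMSO alone without agonist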
Ga16 nonsel ant – counter-screen for TAAR1 agonists: nonselective Ga16 antagonists; AID 651952; shares compounds with TAAR1 agonist; inhibition, % at 3 µM; CHO-Ga16 ATP-induced calcium, Fluo-8 fluorescence; hit rate 39% among 2,400;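 active = inhibition above the plate's mean compound inhibition plus 3 SD, computed per plate, cut at about 22% in these data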;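 note: 0% = EC80 ATP with DMSO and 100% = DMSO wells without ATP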
The depositor's hits bear a star; x = not tested or not shown.

SMILES	OX1R antag-1	CHO parental Ca	TAAR1 agonist	OX1R antag-2	GPR7 antag	TAAR1 antag	TAAR1 ag conf	Ga16 nonsel ag	TAAR1 desens	Ga16 nonsel ant
Clc1ccc(-c2ccc(C=Nc3ccc(N4CCOCC4)cc3)o2)c(Cl)c1	20	-13	30	-9	-4	-25	x	x	x	x
CC(=O)Nc1cccc(-c2ccnc3c2CC(C(=O)Nc2ccccc2)O3)c1 (stereo not drawn)	x	x	7	x	x	3	x	x	x	x
Cc1cc(NC(=O)COC(=O)c2cccc(S(=O)(=O)N3CCOCC3)c2)no1	12	-11	19	-21	-7	-6	x	x	x	x
COC(=O)c1cccc(C(=O)N2CCCC(C(=O)c3cccc(OC(C)C)c3)C2)c1 (stereo not drawn)	15	-2	53*	-7	-3	-4	-2	2	6	6
COC(=O)N1C[C@H](OCc2ccccc2)[C@H]2C[C@@H]1c1ccccc1O2	x	x	-1	x	x	-20	x	x	x	x
NC(=Nc1ccc(Br)cc1)c1ccccc1	9	-6	50*	-1	4	40	55*	27*	49	18
COc1ccc2cc(C(=O)N/N=C/c3sc4ccccc4c3O)ccc2c1	22	5	108*	2	-5	28	49*	57*	44	53*
Cc1ccc(-c2nn(-c3ccccc3)cc2CSC(=N)N)cc1	14	-2	76*	4	10	10	84*	27*	47	25*
CCC(C)(C)NC(=O)CN(C(=O)CNS(=O)(=O)c1ccc(C)cc1)c1ccc2c(c1)OCCO2	10	-20	52*	-23	-13	-13	82*	26*	12	8
CCc1cc(C(=O)Nc2ccc(S(=O)(=O)NC3=NCCCCC3)cc2)sc1C	13	-29	-2	-36	x	-25	x	x	x	x
CCN(CC(=O)Nc1ccc2c(c1)OCCO2)C(=O)COc1ccc(C)cc1	0	-8	-1	-21	6	5	x	x	x	x
Cc1cc2c(c(=O)n1Cc1ccccn1)C(C(C)C)C(C#N)=C(N)O2 (stereo not drawn)	14	0	2	-12	0	6	x	x	x	x
BrC(=C\c1ccccc1)/C=N/n1cnnc1	x	x	98*	x	-11	18	38*	37*	18	19
O=C(NN(C(=O)c1ccccc1)c1ccccc1)c1ccccc1	16	-2	2	-10	-14	-24	x	x	x	x
Cc1cccc(OCC(=O)NNC(=O)c2cc3ccccc3oc2=O)c1	73*	-19	64*	-26	-7	10	84*	18*	36	2
O=c1nc(N2CCCCC2)nc(Nc2ccccc2)[nH]1	9	-5	66*	3	-6	69*	73*	1	80*	8
COc1cc(CNCCc2ccccc2F)ccc1OCc1ccc(Cl)nc1	7	-12	73*	-22	-1	36	77*	10	57*	20
CC1(C)CC[C@]2(C(=O)O)CC[C@]3(C)C(=CC[C@@H]4[C@@]5(C)CC[C@H](O[C@@H]6O[C@H](C(=O)O)[C@@H](O)[C@H](O[C@@H]7OC[C@H](O)[C@H](O)[C@H]7O)[C@H]6O)C(C)(C)[C@@H]5CC[C@]43C)[C@@H]2C1	34	100*	109*	111*	x	109*	84*	66*	104*	95*
O=S(=O)(N1CCCCC1)n1nnc2cc3ccccc3cc21	x	x	4	x	x	-25	x	x	x	x
COc1cccc(-c2nc(NCc3ccco3)c3ccccc3n2)c1O	29	-5	17	-20	-16	-12	x	x	x	x
COC(=O)c1c(NC(=O)COC(=O)CNC(=O)c2cccc(OC(F)F)c2)sc(C)c1C	x	x	0	x	x	-18	x	x	x	x
Cc1[nH]n(-c2ccccc2)c(=O)c1C=NCCc1ccccc1	23	-8	59*	1	-5	45	91*	0	41	2
Cc1[nH]c2ccccc2c1C(=O)c1c(N)[nH]c(C(=O)c2ccc(Br)cc2)c1-c1ccc(Br)cc1	x	x	0	x	x	-19	x	x	x	x
CC(=O)c1ccc(N2CCN(C(=O)C3CCN(S(=O)(=O)c4cccs4)CC3)CC2)cc1	31	0	14	-11	2	6	x	x	x	x
O=C(NCC(c1ccco1)N1CCc2ccccc2C1)c1ccc(Br)cc1 (stereo not drawn)	27	-24	45*	-18	x	20	24	2	11	13
SMILES	OX1R antag-1	CHO parental Ca	TAAR1 agonist	OX1R antag-2	GPR7 antag	TAAR1 antag	TAAR1 ag conf	Ga16 nonsel ag	TAAR1 desens	Ga16 nonsel ant
CC1CN(CC(=O)Nc2nc3ccccc3s2)CC(C)O1 (stereo not drawn)	7	-13	0	-15	-4	4	x	x	x	x
Cn1c2ccccc2c(=O)c2ccc(NCCc3cccs3)cc21	40	-3	49*	6	x	63*	55*	5	51*	32*
COc1cc(C(C)=NNC(=O)c2ccncc2)ccc1O	x	x	4	x	x	-5	x	x	x	x
CCCCCCNC(=O)c1cc(S(=O)(=O)N2CCc3ccccc32)ccc1F	9	-19	2	-29	2	-10	x	x	x	x
C[C@@H]1ON(C)[C@H]2C[C@H]3c4[nH]c5cccc(-c6ccccc6F)c5c4CCN3C(=O)[C@@H]12	x	x	7	x	x	24	x	x	x	x
C/C(=N\NC(=O)c1cc(O)ccc1O)c1cccc(NC(=O)c2cccc(Cl)c2)c1	20	-11	19	-8	-14	45	x	x	x	x
COC(=O)C1=C(C)N(Cc2cccc(C(F)(F)F)c2)C(=NCC2CC2)NC1c1cccc(Cl)c1 (stereo not drawn)	x	x	72*	x	x	77*	61*	35*	66*	55*
NS(=O)(=O)c1ccc(CCNC(=O)C2CCC(CNS(=O)(=O)c3ccc(Br)s3)CC2)cc1 (stereo not drawn)	-2	1	53*	-15	6	72*	41*	1	59*	7
CCC(=O)Nc1ccc(C(=O)Nc2ccc(Br)cc2F)cc1	5	2	75*	7	-13	83*	14	3	11	13
O=C1c2cccc3c(N4CCCCC4)ccc(c23)C(=O)N1c1cccc(O)c1	7	56*	121*	56*	-1	79*	27	32*	38	48*
Cc1ccccc1-n1nnnc1SCC(=O)c1c(N)n(C)c(=O)n(C)c1=O	14	-11	93*	1	-16	11	130*	87*	42	14
CCOc1ccc(CSc2nc(C)cc(COC)c2C#N)cc1OCC	14	0	1	-23	-13	3	x	x	x	x

Assay outcomes (PubChem)
